The source of these data is ChEMBL document CHEMBL5126577, “Discovery of honokiol thioethers containing 1,3,4-oxadiazole moieties as potential α-glucosidase and SARS-CoV-2 entry inhibitors” (Bioorg Med Chem, 2022).

A short description of data set [1]: Cytotoxicity against human L02 cells assessed as cell survival rate at 100 uM by MTT assay. It is filed as toxicity, cell-based. The following applies: read-out: Survival. A general note: Formazan colour is commonly taken as a measure of viable cells.
The nature of data set [2]: Cytotoxicity against human HEK-293T cells overexpressing ACE2 assessed as maximal non-toxic dose incubated for 4 hrs. Type of data set: toxicity, cell-based.
The next data set concerns L02. Description: Cytotoxicity against human L02 cells assessed as reduction on cell viability at 3.125 to 100 uM by MTT assay. Particulars: l02, 100 µM, dose 3.125-100 µM. Type of data set: toxicity, cell-based.
Data set [3] can be described thus: Inhibition of alpha-glucosidase (unknown origin) using PNPG as substrate at 5 to 45 uM preincubated for 15 mins followed by substrate addition and measured after 10 mins by microplate reader analysis. The following applies: Homo sapiens; dose 5-45 µM, time 25.0 min. A digest of the protocol:
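Compounds in DMSO/PBS dilution series were incubated with α-glucosidase (1.0 U/mL in PBS) for 15 min at 37 °C. 1 mM PNPG was added and incubated 10 min, then OD was read at 405 nm. Inhibition % was corrected with PBS-only and enzyme-free blanks. IC50 was calculated, with experiments run in triplicate.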

Data set [4] deals with Angiotensin-converting enzyme 2 (Homo sapiens, UniProt Q9BYF1). Description: Binding affinity to human ACE2 assessed as equilibrium dissociation constant by biolayer interferometry assay. A digest of the protocol:
(§1)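 BLI on Ni-NTA biosensors loaded with His-tagged recombinant SARS-CoV-2 spike RBD or human ACE2. Compounds (10 mM DMSO stock) were diluted serially in PBS. Each cycle: PBS equilibration 10 min, baseline 120 s, association 120 s, dissociation in PBS 120 s, all at 30 °C. Curves were double-referenced to blank sensors and PBS, and KD came from a 1:1 binding fit.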

The next data set deals with Spike glycoprotein (Severe acute respiratory syndrome coronavirus 2, UniProt P0DTC2). Description: Binding affinity to SARS-CoV-2 spike protein receptor-binding domain assessed as equilibrium dissociation constant by biolayer interferometry assay. A digest of the protocol:
as §1
Background: BLI is a label-free optical method that tracks binding on a fibre tip over time.

A value given as a limit tells only on which side of the number the result lay.

Chain of Angiotensin-converting enzyme 2 (Q9BYF1 whole entry): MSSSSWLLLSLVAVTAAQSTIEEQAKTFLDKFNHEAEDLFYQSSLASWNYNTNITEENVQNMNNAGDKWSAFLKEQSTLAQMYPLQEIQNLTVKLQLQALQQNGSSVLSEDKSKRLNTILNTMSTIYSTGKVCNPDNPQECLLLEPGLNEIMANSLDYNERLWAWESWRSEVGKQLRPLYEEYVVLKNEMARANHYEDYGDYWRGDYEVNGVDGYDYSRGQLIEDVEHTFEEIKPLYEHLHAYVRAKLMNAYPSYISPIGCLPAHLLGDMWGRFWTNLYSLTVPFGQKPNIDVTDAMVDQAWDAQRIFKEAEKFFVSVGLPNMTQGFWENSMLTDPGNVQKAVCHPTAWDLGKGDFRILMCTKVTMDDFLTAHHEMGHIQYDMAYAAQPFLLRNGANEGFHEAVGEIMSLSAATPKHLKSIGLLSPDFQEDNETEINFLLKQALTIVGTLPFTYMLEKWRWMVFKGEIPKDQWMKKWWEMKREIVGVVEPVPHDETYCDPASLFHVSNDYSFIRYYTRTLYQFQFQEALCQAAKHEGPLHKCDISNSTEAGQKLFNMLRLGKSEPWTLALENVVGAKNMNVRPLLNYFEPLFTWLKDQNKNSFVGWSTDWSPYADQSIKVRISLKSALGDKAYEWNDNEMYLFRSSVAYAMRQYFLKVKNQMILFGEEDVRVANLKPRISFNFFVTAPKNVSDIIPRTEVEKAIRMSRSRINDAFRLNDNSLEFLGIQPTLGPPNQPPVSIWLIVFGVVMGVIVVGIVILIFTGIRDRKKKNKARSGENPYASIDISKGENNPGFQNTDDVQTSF

In general, inhibition refers to the drop in the measured response relative to a control, in per cent. A lower inhibition goes with little suppression. With `C=CCc1cc(-c2cc(CC=C)c3oc(SCc4nnc(-c5cccc(C)c5)o4)nc3c2)c2oc(SCc3nnc(-c4cccc(C)c4)o3)nc2c1`, the viability at 100 µM in data set [1] turned out to be 80%. The MNTC at 4 h in data set [2] is > 100 µM. In addition, the Activity entry in the data set on L02 is recorded as “Non-Toxic”. The compound further showed an inhibition in data set [3] of 95.2%.

On to `C=CCc1cc(-c2cc(CC=C)c3oc(SCc4nnc(-c5ccccc5Br)o4)nc3c2)c2oc(SCc3nnc(-c4ccccc4Br)o3)nc2c1`, for which the MNTC at 4 h in data set [2] was > 100 µM. The inhibition in data set [3] was 91.5%.

With `C=CCc1cc(-c2cc(CC=C)c3oc(SCc4nnc(-c5ccccc5OC)o4)nc3c2)c2oc(SCc3nnc(-c4ccccc4OC)o3)nc2c1`, the MNTC at 4 h in data set [2] was > 100 µM. Moreover, the inhibition in data set [3] worked out at 25.2%.

For `C=CCc1cc(CSc2nnc(-c3ccccc3C)o2)c(O)c(-c2ccc(O)c(CC=C)c2)c1`, in data set [2], the MNTC at 4 h was > 100 µM. The inhibition in data set [3] worked out at 64.5%.

A word on the Kd: it is the constant that tells how readily two partners part at equilibrium. As for `C=CCc1cc(CSc2nnc(-c3ccccc3)o2)c(O)c(-c2ccc(O)c(CC=C)c2)c1`, the Kd in data set [4] turned out to be 14 µM; on Spike glycoprotein, 6.94 µM. The viability at 100 µM in data set [1] worked out at 80%. Besides, the MNTC at 4 h in data set [2] was > 100 µM. For the same compound, the Activity entry in the data set on L02 is recorded as “Non-Toxic”. In data set [3], the inhibition amounted to 69.8%.

In the case of `C=CCc1cc(-c2cc(CC=C)c3oc(SCc4nnc(-c5ccc(C)cc5)o4)nc3c2)c2oc(SCc3nnc(-c4ccc(C)cc4)o3)nc2c1`, in data set [2], the MNTC at 4 h was > 100 µM. Also, in data set [3], the inhibition came out at 13.5%.

Turning to `C=CCc1cc(-c2cc(CC=C)c3oc(SCc4nnc(-c5ccccc5Cl)o4)nc3c2)c2oc(SCc3nnc(-c4ccccc4Cl)o3)nc2c1`, the MNTC at 4 h in data set [2] is > 100 µM. Moreover, the inhibition in data set [3] was 19.4%.

As to `C=CCc1cc(-c2cc(CC=C)c3oc(SCc4nnc(-c5cccc(OC)c5)o4)nc3c2)c2oc(SCc3nnc(-c4cccc(OC)c4)o3)nc2c1`, the MNTC at 4 h in data set [2] was > 100 µM. For the same compound, the inhibition in data set [3] came out at 95.5%.

As for `C=CCc1cc(-c2cc(CC=C)c3oc(SCc4nnc(-c5cccc(Cl)c5)o4)nc3c2)c2oc(SCc3nnc(-c4cccc(Cl)c4)o3)nc2c1`, the MNTC at 4 h in data set [2] was > 100 µM. In data set [3], this compound had an inhibition of 10.4%.

As to `C=CCc1cc(CSc2nnc(-c3ccccc3Cl)o2)c(O)c(-c2ccc(O)c(CC=C)c2)c1`, the MNTC at 4 h in data set [2] was > 100 µM. This compound also displayed an inhibition in data set [3] of 64.5%.

With `C=CCc1cc(-c2cc(CC=C)c3oc(SCc4nnc(-c5ccc(Cl)cc5)o4)nc3c2)c2oc(SCc3nnc(-c4ccc(Cl)cc4)o3)nc2c1`, the MNTC at 4 h in data set [2] is > 100 µM. Also, in data set [3], the inhibition turned out to be 57.9%.

`C=CCc1cc(CSc2nnc(-c3ccc(Br)cc3)o2)c(O)c(-c2ccc(O)c(CC=C)c2)c1` showed an inhibition in data set [3] of 3.7%.

Regarding `C=CCc1cc(CSc2nnc(-c3cccc(F)c3)o2)c(O)c(-c2ccc(O)c(CC=C)c2)c1`, in data set [3], the inhibition worked out at 53.5%.

Consider `C=CCc1cc(CSc2nnc(-c3cccc(C)c3)o2)c(O)c(-c2ccc(O)c(CC=C)c2)c1`, for which, in data set [3], the inhibition is 78.2%.

For the compound `C=CCc1cc(-c2cc(CC=C)c3oc(SCc4nnc(-c5ccc(OC)cc5)o4)nc3c2)c2oc(SCc3nnc(-c4ccc(OC)cc4)o3)nc2c1`, in data set [2], the MNTC at 4 h was > 100 µM. Also, the inhibition in data set [3] was determined as 9.9%.

With `C=CCc1cc(CSc2nnc(-c3ccc(C)cc3)o2)c(O)c(-c2ccc(O)c(CC=C)c2)c1`, the inhibition in data set [3] was 6.7%.

For the compound `C=CCc1cc(-c2cc(CC=C)c3oc(SCc4nnc(-c5ccc(Br)cc5)o4)nc3c2)c2oc(SCc3nnc(-c4ccc(Br)cc4)o3)nc2c1`, in data set [2], the MNTC at 4 h is > 100 µM. Further, the inhibition in data set [3] turned out to be 22.4%.

`C=CCc1cc(-c2cc(CC=C)c3oc(SCc4nnc(-c5ccccc5F)o4)nc3c2)c2oc(SCc3nnc(-c4ccccc4F)o3)nc2c1`: the MNTC at 4 h in data set [2] is > 100 µM. Besides, the inhibition in data set [3] came out at 33.9%.

`C=CCc1cc(-c2cc(CC=C)c3oc(SCc4nnc(-c5ccc(F)cc5)o4)nc3c2)c2oc(SCc3nnc(-c4ccc(F)cc4)o3)nc2c1`: the MNTC at 4 h in data set [2] was > 100 µM. The compound also came in with an inhibition in data set [3] of 8.4%.

As for `C=CCc1cc(-c2cc(CC=C)c3oc(SCc4nnc(-c5ccccc5C)o4)nc3c2)c2oc(SCc3nnc(-c4ccccc4C)o3)nc2c1`, the MNTC at 4 h in data set [2] was > 100 µM.

Take `C=CCc1cc(CSc2nnc(-c3ccccc3F)o2)c(O)c(-c2ccc(O)c(CC=C)c2)c1`: the MNTC at 4 h in data set [2] is > 100 µM.

As to `C=CCc1cc(-c2cc(CC=C)c3oc(SCc4nnc(-c5ccccc5)o4)nc3c2)c2oc(SCc3nnc(-c4ccccc4)o3)nc2c1`, the MNTC at 4 h in data set [2] was > 100 µM. The inhibition in data set [3] was determined as 6.3%.

In turn, `C=CCc1cc(CSc2nnc(-c3ccc([N+](=O)[O-])cc3)o2)c(O)c(-c2ccc(O)c(CC=C)c2)c1` yielded an inhibition in data set [3] of 79.5%.

For `C=CCc1cc(CSc2nnc(-c3cccc(OC)c3)o2)c(O)c(-c2ccc(O)c(CC=C)c2)c1`, the inhibition in data set [3] was determined as 81.8%.

`C=CCc1ccc(O)c(-c2ccc(O)c(CC=C)c2)c1` [HONOKIOL]: the MNTC at 4 h in data set [2] was determined as 50 µM. Also, the Kd on Spike glycoprotein amounted to 25 µM. The compound further showed an inhibition in data set [3] of 17.1%.

In turn, `C=CCc1cc(CSc2nnc(-c3ccc(Cl)cc3)o2)c(O)c(-c2ccc(O)c(CC=C)c2)c1` showed an inhibition in data set [3] of 7.1%.

`C=CCc1cc(-c2cc(CC=C)c3oc(SCc4nnc(-c5cccc(Br)c5)o4)nc3c2)c2oc(SCc3nnc(-c4cccc(Br)c4)o3)nc2c1`: the MNTC at 4 h in data set [2] was > 100 µM. In data set [3], the inhibition stood at 12.4%.

On to `C=CCc1cc(CSc2nnc(-c3cccnc3)o2)c(O)c(-c2ccc(O)c(CC=C)c2)c1`, for which the figures for the dissociation constant (Kd) (in data set [4]; at Spike glycoprotein) were 16 µM and 7.29 µM, respectively. In data set [1], the viability at 100 µM worked out at 80%. Moreover, in data set [2], the MNTC at 4 h is > 100 µM. Also, the Activity result with L02 is given as “Non-Toxic”. The compound further returned an inhibition in data set [3] of 33.2%.

Regarding `C=CCc1cc(-c2cc(CC=C)c3oc(SCc4nnc(-c5cccc(F)c5)o4)nc3c2)c2oc(SCc3nnc(-c4cccc(F)c4)o3)nc2c1`, in data set [2], the MNTC at 4 h was > 100 µM. In addition, the inhibition in data set [3] was 14.6%.
